Experiment [1] addresses T1, Renin (Homo sapiens) (UniProt P00797).
T1 sequence (whole entry): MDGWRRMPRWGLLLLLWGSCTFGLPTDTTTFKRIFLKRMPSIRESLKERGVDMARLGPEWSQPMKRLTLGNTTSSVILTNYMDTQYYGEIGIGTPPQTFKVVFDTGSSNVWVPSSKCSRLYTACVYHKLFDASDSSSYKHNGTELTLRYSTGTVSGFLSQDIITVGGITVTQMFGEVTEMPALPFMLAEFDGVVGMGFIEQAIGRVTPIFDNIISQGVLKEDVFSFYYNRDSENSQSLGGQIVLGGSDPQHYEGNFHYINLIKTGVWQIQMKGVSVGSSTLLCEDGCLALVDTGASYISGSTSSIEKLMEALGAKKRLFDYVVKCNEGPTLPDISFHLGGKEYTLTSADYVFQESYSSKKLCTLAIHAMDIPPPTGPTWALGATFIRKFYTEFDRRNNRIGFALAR
Put plainly: Percent inhibition of compound against renin monkey plasma at 10e-6 M. The experiment is classed as cell-free. To be noted: Cercopithecidae, target entry is the homologue from another species. In a few lines:
(§1)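 Renin activity in monkey plasma, with inhibition measured as angiotensin I generated, quantified by radioimmunoassay following Haber's method.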

Another experiment concerns the target T2, Renin (Homo sapiens, UniProt P00797).
T2 sequence (P00797 whole entry): T1 sequence (whole entry)
Put plainly: Inhibitory concentration of compound against renin human plasma. Format: cell-free.

The target of experiment [2] is T1, Renin (Homo sapiens). Put plainly: Percent inhibition of compound against renin monkey plasma at 10E-6 M. Format: cell-free. To be noted: Cercopithecidae, target entry is the homologue from another species. In a few lines:
as §1

Experiment [3] is described as follows: Binding affinity of compound against endothiapepsin. A digest of the protocol: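 Reactions at 37 °C in 0.1 M sodium formate pH 3.5 with 4% DMSO (inhibitor stocks in DMSO). Enzyme preincubated 3 min at 37 °C. Initial rates taken at six substrate levels (0.8Km–10Km), then at ≥3 substrate levels after preincubation with ≥2 inhibitor concentrations. Ki fitted by Marquardt analysis to competitive-inhibition equation.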

The target of experiment [4] is T1, Renin (Homo sapiens). Put plainly: Percent inhibition of compound against renin human plasma at 10 e-6 M. Format: cell-free.
The target of experiment [5] is T1, Renin (Homo sapiens). Put plainly: Percent inhibition of compound against renin monkey plasma at 10 e-6 M. To be noted: Cercopithecidae, target entry is the homologue from another species.

Each structure is given as a SMILES string.

Broadly, the inhibition is how much of the control response was suppressed. In turn, `CC(C)CC(O)C(O)C(CC1CCCCC1)NC(=O)c1cc(NC(=O)CSc2ccccc2)ccc1CO` (stereo unspecified) gave an inhibition at Renin (Homo sapiens) [1] of 4.4%.
As usually defined, the IC50 is the point on the concentration scale where inhibition reaches its midpoint. Take `CCC(C)CNC(=O)CC(O)C(CC(C)C)NC(=O)C(CCCC/N=C(/S)NC)NC(=O)C(Cc1ccccc1)NS(=O)(=O)N(C)C` (stereo unspecified): the IC50 against Renin was 25 nM.
Regarding `CC(C)CC(O)C(O)C(CC1CCCCC1)NC(=O)c1cccc(NC(=O)CSc2ccccc2)c1` (stereo unspecified), the inhibition on Renin (Homo sapiens) [2] came to 12.6%.
By Ki is commonly meant a dissociation constant, usually derived from enzyme kinetics or from competition with a known ligand. In the case of `CCSC(NC(=O)[C@H](Cc1ccccc1)NS(=O)(=O)N1CCOCC1)C(=O)N[C@@H](CC1CCCCC1)[C@@H](O)[C@@H](O)CC(C)C` (stereo partly specified), the Ki in experiment [3] was 6.5 nM.
Take `CCC(C)CNC(=O)C(CC(C)C)CC(O)C(CC1CCCCC1)NC(=O)C(Cc1c[nH]cn1)NC(=O)C(Cc1cccc2ccccc12)Cc1cccc2ccccc12` (stereo unspecified): the half-inhibitory concentration (IC50) on Renin is 170 nM. In experiment [3], this compound had a Ki of 240 nM.
As for `CCC(C)CNC(=O)CP(=O)(O)C(CC(C)C)NC(=O)C(Cc1c[nH]cn1)NC(=O)C(Cc1ccccc1)NC(=O)OC(C)(C)C` (stereo unspecified), the inhibition against Renin (Homo sapiens) [4] amounted to 3.3%. Also, in experiment [3], affinity was put at a Ki of 110 nM.
Consider `COC(=O)C(C)(NC(=O)C(Cc1ccccc1)NS(=O)(=O)N1CCOCC1)C(=O)NC(CC1CCCCC1)C(O)C(O)CC(C)C` (stereo unspecified), for which, on Renin (Homo sapiens) [5], the inhibition came out at 4.4%.
Compound `CC(C)CC(NC(=O)CC(O)C(CC1CCCCC1)NC(=O)CCC(O)C(Cc1ccccc1)NC(=O)OC(C)(C)C)C(=O)NCc1cccc(CN)c1` (stereo unspecified) gave an IC50 on Renin of 22 nM. For the same compound, in experiment [3], the affinity corresponds to a Ki of 16000 nM.

These data come from ChEMBL document CHEMBL1126919, “Analyses of ligand binding in five endothiapepsin crystal complexes and their use in the design and evaluation of novel renin inhibitors” (J Med Chem, 1993).
